Target: DENV2 NS2B-NS3 protease (Dengue virus type 2, UniProt P29990)
Test: DENV2 NS2B-NS3 protease inhibition assay
Format: biochemical
Conditions: for fold decrease of inhibitory activity: based on IC50, compared to 3e; for IC50: IC50 (Table 3), in vitro inhibition of DENV2 NS2B-NS3 protease, two decimals
Outline: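 Recombinant DENV-2 NS2B-NS3 protease (pQE-30, E. coli XL1-Blue MRF', IPTG-induced, Ni-NTA-purified) at 3.5 µM in 200 mM Tris-HCl pH 8.5. Preincubated with test compound (700 µM screen; 5.5–700.0 µM for IC50) for 10 min at 37 °C. Then 150 µM Boc-Gly-Arg-Arg-MCA added, 1 h at 37 °C. AMC read at ex 365/em 410 nm. % inhibition relative to enzyme+substrate control, buffer blank subtracted. n = 3; IC50 by nonlinear regression.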

DENV2 NS2B-NS3 protease, sequence (P29990 1346-1475): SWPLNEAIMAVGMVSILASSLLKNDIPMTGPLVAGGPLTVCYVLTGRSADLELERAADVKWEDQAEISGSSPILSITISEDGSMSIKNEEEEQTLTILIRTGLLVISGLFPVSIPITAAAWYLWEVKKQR
DENV2 NS2B-NS3 protease, sequence (P29990 1476-1653): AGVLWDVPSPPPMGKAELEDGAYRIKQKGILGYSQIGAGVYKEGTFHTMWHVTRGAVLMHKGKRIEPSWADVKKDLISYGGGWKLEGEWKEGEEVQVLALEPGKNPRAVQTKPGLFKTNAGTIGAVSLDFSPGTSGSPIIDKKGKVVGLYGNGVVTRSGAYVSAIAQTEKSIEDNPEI

| SMILES | inhibition at 700 µM | fold decrease of inhibitory activity | IC50 | fold decrease of inhibition (based on IC50, compared to 3k) |
| --- | --- | --- | --- | --- |
| COc1ccc(-c2nc3cc4nc5ccccc5nc4cc3[nH]2)cc1[N+](=O)[O-] [Compound 3a, 2-(4-methoxy-3-nitrophenyl)-1H-imidazo [4,5-b]phenazine] | 83.5 ± 1.96% | 1 fold | – | – |
| Oc1ccccc1-c1nc2cc3nc4ccccc4nc3cc2[nH]1 [Compound 3b, 2-(2-hydroxyphenyl)-1H-imidazo [4,5-b]phenazine] | 46.6 ± 1.68% | – | – | – |
| COc1ccc(-c2nc3cc4nc5ccccc5nc4cc3[nH]2)cc1OC [Compound 3c, 2-(3,4-dimethoxyphenyl)-1H-imidazo [4,5-b]phenazine] | 55.31 ± 0.39% | – | – | – |
| COc1cc([N+](=O)[O-])ccc1-c1nc2cc3nc4ccccc4nc3cc2[nH]1 [Compound 3d, 2-(2-methoxy-4-nitrophenyl)-1H-imidazo [4,5-b]phenazine] | 83.9 ± 1.67% | 1.4 fold | – | – |
| O=[N+]([O-])c1ccc(-c2nc3cc4nc5ccccc5nc4cc3[nH]2)cc1O [Compound 3e, 2-(3-hydroxy-4-nitrophenyl)-1H-imidazo [4,5-b]phenazine] | 95.5 ± 1.75% | – | 54.8 µM | – |
| Oc1c(Br)cccc1-c1nc2cc3nc4ccccc4nc3cc2[nH]1 [Compound 3f, 2-(3-bromo-2-hydroxyphenyl)-1H-imidazo [4,5-b]phenazine] | 70.8 ± 1.46% | – | – | – |
| COc1cc(-c2nc3cc4nc5ccccc5nc4cc3[nH]2)cc(OC)c1OC [Compound 3g, 2-(3,4,5-trimethoxyphenyl)-1H-imidazo [4,5-b]phenazine] | 53.3 ± 2.76% | – | – | – |
| Oc1ccc(-c2nc3cc4nc5ccccc5nc4cc3[nH]2)c(O)c1 [Compound 3h, 2-(2,4-dihydroxyphenyl)-1H-imidazo [4,5-b]phenazine] | 84.7 ± 1.26% | – | – | – |
| CC(C)c1ccc(-c2nc3cc4nc5ccccc5nc4cc3[nH]2)cc1 [Compound 3i, 2-(4-isopropylphenyl)-1H-imidazo [4,5-b]phenazine] | 75.68 ± 0.26% | – | – | – |
| Oc1ccc(-c2nc3cc4nc5ccccc5nc4cc3[nH]2)cc1 [Compound 3j, 2-(4-hydroxyphenyl)-1H-imidazo [4,5-b]phenazine] | 60.3 ± 2.27% | 3 fold | – | – |
| FC(F)(F)Oc1ccc(-c2nc3cc4nc5ccccc5nc4cc3[nH]2)cc1 [Compound 3k, 2-(4-(trifluoromethoxy)phenyl)-1H-imidazo [4,5-b]phenazine] | 63.3 ± 2.8% | – | 71.9 µM | – |
| Fc1ccccc1-c1nc2cc3nc4ccccc4nc3cc2[nH]1 [Compound 3l, 2-(2-fluorophenyl)-1H-imidazo [4,5-b]phenazine] | 78.23 ± 0.03% | – | – | – |
| Fc1ccc(-c2nc3cc4nc5ccccc5nc4cc3[nH]2)cc1 [Compound 3m, 2-(4-fluorophenyl)-1H-imidazo [4,5-b]phenazine] | 84.8 ± 0.89% | – | – | 2.2 fold |
| O=c1c(O)c(-c2ccc(O)c(O)c2)oc2cc(O)cc(O)c12 [Quercetin, reference compound] | 90.27 ± 0.49% | – | 105 µM | – |

— PMC10825487 (Heliyon, 2024)
